For orientation: pIC50 means the negative decadic logarithm of the IC50, by convention in mol/L. The IC50 is the concentration that inhibits the measured activity by half. A word on the Ki: it is the equilibrium dissociation constant of an inhibitor or competing ligand from its target.

The record followed here is ChEMBL document CHEMBL1139492, “Structure-activity relationships and effects on neuroactive steroid synthesis in a series of 2-phenylimidazo[1,2-a]pyridineacetamide peripheral benzodiazepine receptors ligands” (J Med Chem, 2005).

The target of test [1] is Benzodiazepine receptors; peripheral & central (Rattus norvegicus) (UniProt O09028+P15431+P18506+P18508+P19969+P20236+P23574+P23576+P28471+P28473+P30191+P62813+P63079+P63138+Q91ZM7+Q9ES14+P16257). The test can be described thus: Ratio of inhibition for peripheral benzodiazepine receptor of rat ovary and central benzodiazepine GABA-A receptor. Also on record: scale not given here. It is filed as tissue-based. To be noted: Female gonad.

In test [2] the test system is Rattus norvegicus. The test can be described thus: Effect of the 25 mg/kg compound on 3-alpha,5alpha-THDOC concentration in rat plasma after 30 min of intraperitoneal administration. It is filed as functional, organism-based. Also on record: dose 25 mg/kg. The method in brief: (§1)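 Male Sprague–Dawley rats, about 60 days old, given 25 mg/kg ip in saline with three drops Tween 80 per 5 mL, 0.3 mL/100 g; sampled 30 min later. Brain taken after focused microwave irradiation of the head, plasma after guillotine. Cortex and plasma extracted with ethyl acetate; steroids measured by radioimmunoassay. Results in ng/g tissue, at least eight rats per group, compared with vehicle-treated rats.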

Test [3] deals with Rattus norvegicus. The test can be described thus: Effect of the 25 mg/kg compound on 3-alpha,5alpha-THPROG concentration in rat cerebral cortex after 30 min of intraperitoneal administration. The format is functional, organism-based. Set-up: dose 25 mg/kg. Put shortly:
as §1

The test system of test [4] is Rattus norvegicus. As to the kind of experiment: Effect of the 25 mg/kg compound on progesterone concentration in rat plasma after 30 min of intraperitoneal administration. It is filed as functional, organism-based. Set-up: dose 25 mg/kg. The method in brief:
as §1

The subject of test [5] is Rattus norvegicus. The test can be described thus: Effect of the 25 mg/kg compound on progesterone concentration in rat cerebral cortex after 30 min of intraperitoneal administration. It is filed as functional, organism-based. Also on record: dose 25 mg/kg. The method in brief:
as §1

Test [6] concerns the target GABA-A receptor; anion channel. The test can be described thus: Inhibitory concentration of central benzodiazepine GABA-A receptor of rat cerebral cortex. It is filed as tissue-based. The method in brief: (§2)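 Rat cerebral cortex homogenised in 50 vol ice-cold 50 mM Tris-HCl pH 7.4, spun twice at 20 000g for 10 min. Membranes (0.4–0.5 mg protein) incubated with [3H]flunitrazepam for 60 min at 0 °C. Rapid filtration on GF/B filters, scintillation counting. Nonspecific binding with 5 μM diazepam. Means of three experiments in duplicate; Ki reported.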

For test [7], the target named is T1, Translocator protein (Rattus norvegicus, UniProt P16257). As to the kind of experiment: Inhibitory concentration against peripheral benzodiazepine receptor of rat ovary. The format is tissue-based, Female gonad. The method in brief:
(§3)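 Rat tissue (cerebral cortex, ovary) homogenised in 50 vol PBS pH 7.4 at 4 °C, spun at 40 000g for 30 min, washed, resuspended in 10 vol PBS. […] Filtration on polyethyleneimine-soaked GF/B filters, scintillation counting. […] Means of three experiments in duplicate; Ki reported.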

For test [8], the system named is Rattus norvegicus. As to the kind of experiment: Effect of the 25 mg/kg compound on 3-alpha,5alpha-THPROG concentration in rat plasma after 30 min of intraperitoneal administration. The format is functional, organism-based. Set-up: dose 25 mg/kg. Put shortly: as §1
In test [9] the target is GABA-A receptor; anion channel. As to the kind of experiment: Displacement of [3H]flunitrazepam from central benzodiazepine GABA-A receptor of rat cerebral cortex. It is filed as tissue-based. Put shortly:
as §2
(In general: In a radioligand displacement assay an active substance lowers the binding of a labelled ligand.)

Test [10] concerns Rattus norvegicus. The test can be described thus: Effect of the 25 mg/kg compound on 3-alpha,5alpha-THDOC concentration in rat cerebral cortex after 30 min of intraperitoneal administration. It is filed as functional, organism-based. Set-up: dose 25 mg/kg. Put shortly: as §1
Test [11] deals with T1, Translocator protein. The test can be described thus: Inhibitory concentration against peripheral benzodiazepine receptor of rat cerebral cortex. The format is tissue-based. The method in brief: as §3
For test [12], the target named is T1, Translocator protein. As to the kind of experiment: Displacement of [3H]-PK11195 from peripheral benzodiazepine receptor of rat ovary. It is filed as tissue-based, Female gonad. Put shortly: as §3
Test [13] has as its target T1, Translocator protein. The test can be described thus: Displacement of [3H]PK11195 from peripheral benzodiazepine receptor of rat cerebral cortex. It is filed as tissue-based. The method in brief: as §3

T1 sequence (P16257 whole entry, looked up): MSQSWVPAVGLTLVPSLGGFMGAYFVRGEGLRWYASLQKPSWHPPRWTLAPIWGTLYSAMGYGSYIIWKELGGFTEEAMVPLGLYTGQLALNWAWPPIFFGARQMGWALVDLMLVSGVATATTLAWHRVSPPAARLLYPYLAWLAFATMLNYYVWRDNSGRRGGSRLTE

As for `O=C(Cc1c(-c2ccc(Cl)cc2)nc2c(Cl)cc(Cl)cn12)N1CCCCC1`, the Selectivity index in test [1] was found to be 2.04. For the same compound, the Concentration in the test with Rattus norvegicus [2] was determined as 9.6 ng/mL; with Rattus norvegicus [3], 7.3 ng/g; in the test on Rattus norvegicus [4] it was 12.2 ng/mL; in the test on Rattus norvegicus [5], 7.8 ng/g; in the test on Rattus norvegicus [8] it was 19.4 ng/mL; with Rattus norvegicus [10], 2.9 ng/g. The pIC50 in test [6] came to 5. In addition, the IC50 is 92 nM against Translocator protein [7] and 5 nM against Translocator protein [11]. The Ki in [9] worked out at 7590 nM; at Translocator protein [12], 65.4 nM; on Translocator protein [13], 3.05 nM.
For the compound `C=CCN(CC=C)C(=O)Cc1c(-c2ccc(Cl)cc2)nc2c(Cl)cc(Cl)cn12`, the Selectivity index in test [1] stood at 3.25. Besides, the Concentration in the test on Rattus norvegicus [2] was 9 ng/mL; in the test with Rattus norvegicus [3], 8.6 ng/g; with Rattus norvegicus [4] it was 12.2 ng/mL; with Rattus norvegicus [5], 11.5 ng/g; in the test with Rattus norvegicus [8], 18.1 ng/mL; in the test with Rattus norvegicus [10], 3.2 ng/g. The same compound returned a pIC50 in test [6] of 5. The IC50 was 5.6 nM at Translocator protein [7] and 8.09 nM at Translocator protein [11]. Further, the Ki in test [9] worked out at 7750 nM; on Translocator protein [12] it was 4.06 nM; on Translocator protein [13], 4.77 nM.
For `CCCCN(C)C(=O)Cc1c(-c2ccc(Cl)cc2)nc2c(Cl)cc(Cl)cn12`, the Selectivity index in test [1] is 3.48. Further, the Concentration with Rattus norvegicus [2] was determined as 8.1 ng/mL; with Rattus norvegicus [3] it was 7.4 ng/g; in the test on Rattus norvegicus [4], 14.9 ng/mL; in the test with Rattus norvegicus [5], 8.9 ng/g; in the test with Rattus norvegicus [8] it was 16.2 ng/mL; in the test with Rattus norvegicus [10], 3.9 ng/g. In addition, the pIC50 in test [6] was 5. The IC50 is 3.3 nM at Translocator protein [7] and 0.45 nM against Translocator protein [11]. Further, the Ki was 6880 nM in [9], 2.46 nM at Translocator protein [12] and 0.302 nM on Translocator protein [13].
For `CN(C(=O)Cc1c(-c2ccc(Cl)cc2)nc2c(Cl)cc(Cl)cn12)c1ccccc1`, the Selectivity index in test [1] came out at 3.77. In addition, the Concentration worked out at 8.3 ng/mL in the test on Rattus norvegicus [2]; 7.4 ng/g in the test with Rattus norvegicus [3]; 13.9 ng/mL with Rattus norvegicus [4]; 7.2 ng/g in the test on Rattus norvegicus [5]; 20.3 ng/mL in the test on Rattus norvegicus [8]; 2.8 ng/g with Rattus norvegicus [10]. In test [6], this compound had a pIC50 of 5. The IC50 against Translocator protein [7] is 1.7 nM; on Translocator protein [11], 0.33 nM. The Ki in test [9] worked out at 6880 nM; at Translocator protein [12], 1.27 nM; at Translocator protein [13], 0.203 nM.
Regarding `CCCCN(C(=O)Cc1c(-c2ccccc2)nc2c(Cl)cc(Cl)cn12)c1ccccc1`, the Selectivity index in test [1] amounted to 3.34. Moreover, the Concentration in the test on Rattus norvegicus [2] stood at 8.9 ng/mL; in the test with Rattus norvegicus [3] it was 16.3 ng/g; in the test with Rattus norvegicus [4] it was 17.3 ng/mL; in the test on Rattus norvegicus [5], 5.8 ng/g; in the test on Rattus norvegicus [8], 21.3 ng/mL; in the test on Rattus norvegicus [10], 2.6 ng/g. The pIC50 in test [6] is 5. The IC50 against Translocator protein [7] was 4.6 nM; against Translocator protein [11], 11.5 nM. Further, the Ki worked out at 6880 nM in test [9], 3.5 nM on Translocator protein [12] and 6.78 nM at Translocator protein [13].
As for `CCCCN(CCCC)C(=O)Cc1c(-c2ccc(Cl)cc2)nc2c(Cl)cc(Cl)cn12`, the Selectivity index in [1] was 2.73. The Concentration with Rattus norvegicus [2] came out at 16.2 ng/mL; with Rattus norvegicus [3] it was 9.1 ng/g; in the test with Rattus norvegicus [4], 19 ng/mL; in the test on Rattus norvegicus [5], 11.5 ng/g; in the test on Rattus norvegicus [8], 27.5 ng/mL; in the test with Rattus norvegicus [10] it was 3.5 ng/g. Also, the pIC50 in [6] was found to be 5. The results for the IC50 against Translocator protein [7] and on Translocator protein [11] were 18.6 nM and 5.2 nM, respectively. In addition, the figures for the Ki (in test [9]; at Translocator protein [12]; at Translocator protein [13]) were 7750 nM, 13.2 nM and 2.68 nM, respectively.
With `CCCCN(CCCC)C(=O)Cc1c(-c2ccc(Cl)cc2)nc2c(Cl)cccn12`, the Selectivity index in [1] was 7.65. For the same compound, the Concentration in the test with Rattus norvegicus [2] is 14.9 ng/mL; in the test on Rattus norvegicus [3], 8.8 ng/g; in the test with Rattus norvegicus [4], 26 ng/mL; in the test with Rattus norvegicus [5], 10.3 ng/g; in the test with Rattus norvegicus [8], 23.4 ng/mL; with Rattus norvegicus [10], 2.9 ng/g. This compound showed a pIC50 in [6] of 5. The IC50 was 22.6 nM at Translocator protein [7] and 7.87 nM against Translocator protein [11]. The Ki in [9] stood at 6880 nM; on Translocator protein [12] it was 17.2 nM; at Translocator protein [13] it was 4.64 nM.
Regarding `CCCCN(C)C(=O)Cc1c(-c2ccccc2)nc2c(Cl)cc(Cl)cn12`, in [1], the Selectivity index was 3.64. The Concentration in the test on Rattus norvegicus [2] worked out at 10.4 ng/mL; in the test with Rattus norvegicus [3], 9.2 ng/g; in the test on Rattus norvegicus [4], 13.6 ng/mL; in the test with Rattus norvegicus [5] it was 10.6 ng/g; in the test on Rattus norvegicus [8], 16.5 ng/mL; with Rattus norvegicus [10], 4.1 ng/g. The pIC50 in [6] is 5. Besides, the IC50 was 2.3 nM at Translocator protein [7] and 3.5 nM against Translocator protein [11]. Besides, the Ki is 1.72 nM at Translocator protein [12] and 2.16 nM at Translocator protein [13].
For the compound `CCCN(CCC)C(=O)C(C)c1c(-c2ccc(Cl)cc2)nc2c(Cl)cc(Cl)cn12` (stereo not given), the Selectivity index in test [1] stood at 0.572. This compound also showed a pIC50 in [6] of 5. Also, the IC50 at Translocator protein [7] was 2680 nM; on Translocator protein [11], 1200 nM. The Ki was found to be 7010 nM in test [9], 1930 nM on Translocator protein [12] and 701 nM at Translocator protein [13].
